# Data reported in ChEMBL document CHEMBL3774372, “Design, physico-chemical properties and biological evaluation of some new N-[(phenoxy)alkyl]- and N-{2-[2-(phenoxy)ethoxy]ethyl}aminoalkanols as anticonvulsant agents” (Bioorg Med Chem, 2016).
# Active and inactive are the calls of the source.
# What was measured:
# Mus musculus [1] = assay: Anticonvulsant activity in mouse assessed as protection against subcutaneous pentylenetetrazol-induced seizures at 300 mg/kg, ip measured after 0.5 hrs; assay type: functional, organism-based
# Outline: (§1)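 Mice dosed ip as 0.5% methylcellulose suspension; pentylenetetrazole 85 mg/kg in 0.9% NaCl injected subcutaneously into posterior midline, animals watched at least 30 min. Protection = no threshold seizure (single clonic spasm episode lasting ≥5 s); scored protected/tested.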
# Mus musculus [2] = assay: Anticonvulsant activity in mouse assessed as protection against maximal electric shock-induced seizures at 30 mg/kg, ip measured after 4 hrs; assay type: functional, organism-based
# Outline: (§2)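 Mice dosed ip with suspension in 0.5% methylcellulose; maximal electroshock applied at the listed time after dosing. Protection = abolition of hindlimb tonic extension component of seizure; reported as animals protected/animals tested.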
# Mus musculus [3] = assay: Anticonvulsant activity in mouse assessed as protection against maximal electric shock-induced seizures at 100 mg/kg, ip measured after […]; assay type: functional, organism-based
# Mus musculus [4] = assay: Anticonvulsant activity in mouse assessed as protection against subcutaneous pentylenetetrazol-induced seizures at 30 mg/kg, ip measured after 0.5 hrs; assay type: functional, organism-based; outline: as §1
# Mus musculus [5] = assay: Anticonvulsant activity in mouse assessed as protection against maximal electric shock-induced seizures at 300 mg/kg, ip measured after 4 hrs; assay type: functional, organism-based; outline: as §2
# Mus musculus [6] = assay: Anticonvulsant activity in mouse assessed as protection against maximal electric shock-induced seizures at 100 mg/kg, ip measured after 1 hr; assay type: functional, organism-based; outline: as §2
# Mus musculus [7] = assay: Neurotoxicity in mouse at 300 mg/kg, ip after 0.5 hrs by rotarod test; assay type: toxicity, organism-based; settings: in vivo
# Outline: (§3)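 Mice were dosed ip with compound suspended in 0.5% methylcellulose. Rotarod: a 1 in. knurled rod turning at 6 rpm. Neurotoxicity was scored as failure to stay on the rod for at least 1 min in each of three trials. Results are given as the number of animals affected out of the number tested.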
# Mus musculus [8] = assay: Anticonvulsant activity in mouse assessed as protection against subcutaneous pentylenetetrazol-induced seizures at 100 mg/kg, ip measured after 0.5 hrs; assay type: functional, organism-based; outline: as §1
# Mus musculus [9] = assay: Anticonvulsant activity in mouse assessed as protection against maximal electric shock-induced seizures at 100 mg/kg, ip measured after 0.5 hrs; assay type: functional, organism-based; outline: as §2
# Mus musculus [10] = assay: Neurotoxicity in mouse at 30 mg/kg, ip after […] by rotarod test; assay type: toxicity, organism-based; settings: in vivo
# Mus musculus [11] = assay: Neurotoxicity in mouse at 300 mg/kg, ip after 4 hrs by rotarod test; assay type: toxicity, organism-based; settings: in vivo; outline: as §3
# Mus musculus [12] = assay: Neurotoxicity in mouse at 100 mg/kg, ip after 1 hr by rotarod test; assay type: toxicity, organism-based; settings: in vivo; outline: as §3
# Mus musculus [13] = assay: Anticonvulsant activity in mouse assessed as protection against maximal electric shock-induced seizures at 300 mg/kg, ip measured after 0.5 hrs; assay type: functional, organism-based; outline: as §2
# Mus musculus [14] = assay: Anticonvulsant activity in mouse assessed as protection against maximal electric shock-induced seizures at 100 mg/kg, ip measured after 4 hrs; assay type: functional, organism-based; outline: as §2
# Mus musculus [15] = assay: Anticonvulsant activity in mouse assessed as protection against subcutaneous pentylenetetrazol-induced seizures at 100 mg/kg, ip measured after 4 hrs; assay type: functional, organism-based; outline: as §1
# Mus musculus [16] = assay: Anticonvulsant activity in mouse assessed as protection against subcutaneous pentylenetetrazol-induced seizures at 300 mg/kg, ip measured after 4 hrs; assay type: functional, organism-based; outline: as §1
# Mus musculus [17] = assay: Anticonvulsant activity in mouse assessed as protection against subcutaneous pentylenetetrazol-induced seizures at 30 mg/kg, ip measured after 4 hrs; assay type: functional, organism-based; outline: as §1
# Mus musculus [18] = assay: Anticonvulsant activity in mouse assessed as protection against maximal electric shock-induced seizures at 30 mg/kg, ip measured after 0.5 hrs; assay type: functional, organism-based; outline: as §2
# in vitro [19] = settings: mouse, liver microsomes
# Vibrio harveyi [20] = assay: Mutagenicity in Vibrio harveyi BB7M assessed as number of colonies after 48 hrs (reference value: 13 to 14 no_unit); assay type: ADME, organism-based; settings: in vivo
# Outline: (§4)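 Vibrio harveyi mutagenicity test: test compound was added to exponentially growing cultures (A600 = 0.1, 30 °C) and grown to OD600 0.3–0.4. Then 5 × 10^6 cells were plated on BOSS agar with neomycin (final 100 µg/mL) and incubated 48 h at 30 °C. Neomycin-resistant colonies were counted. Triplicate; controls were water, DMSO and NQNO 40 ng/mL.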
# Vibrio harveyi [21] = assay: Mutagenicity in Vibrio harveyi BB7X assessed as number of colonies after 48 hrs (reference value: 15 to 16 no_unit); assay type: ADME, organism-based; settings: in vivo; outline: as §4
# Vibrio harveyi [22] = assay: Antimutagenic activity against Vibrio harveyi BB7XM assessed as inhibition of NQNO-induced mutagenicity after 48 hrs; assay type: functional
# Outline: (§5)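 V. harveyi cultures grown exponentially to A600 0.1 at 30 °C, exposed to test compound for 15 min, then to NQNO, and grown on to A600 0.3–0.4. 5 × 10⁶ cells plated on BOSS agar with neomycin (100, final). Neomycin-resistant colonies counted after 48 h at 30 °C. Result given as % inhibition of NQNO mutagenicity; three independent repeats.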
# Mus musculus [23] = assay: Neurotoxicity in mouse at 30 mg/kg, ip after 0.5 hrs by rotarod test; assay type: toxicity, organism-based; settings: in vivo; outline: as §3
# Mus musculus [24] = assay: Neurotoxicity in mouse at 30 mg/kg, ip after 4 hrs by rotarod test; assay type: toxicity, organism-based; settings: in vivo; outline: as §3
# Vibrio harveyi [25] = assay: Antimutagenic activity against Vibrio harveyi BB7 assessed as inhibition of NQNO-induced mutagenicity after 48 hrs; assay type: functional; outline: as §5
# Vibrio harveyi [26] = assay: Antimutagenic activity against Vibrio harveyi BB7X assessed as inhibition of NQNO-induced mutagenicity after 48 hrs; assay type: functional; outline: as §5
# in vitro [27] = settings: mouse, liver microsomes; remark: listed apart in the source
# Vibrio harveyi [28] = assay: Antimutagenic activity against Vibrio harveyi BB7M assessed as inhibition of NQNO-induced mutagenicity after 48 hrs; assay type: functional; outline: as §5
# Vibrio harveyi [29] = assay: Mutagenicity in Vibrio harveyi BB7XM assessed as number of colonies after 48 hrs (reference value: 14 no_unit); assay type: ADME, organism-based; settings: in vivo; outline: as §4
# Vibrio harveyi [30] = assay: Mutagenicity in Vibrio harveyi BB7 assessed as number of colonies after 48 hrs (reference value: 13 to 14 no_unit); assay type: ADME, organism-based; settings: in vivo; outline: as §4
# [31] = Retention time of the compound in mouse liver microsomes at 20 uM preincubated for 15 mins followed by addition of NADPH-regenerating system measured after 5 to 90 mins by […] analysis; assay type: ADME
# Outline: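 Mouse liver microsomes (0.4 mg/mL) with test compound (20 µM) in 100 mM potassium phosphate, pH 7.4, were preincubated 15 min at 37 °C. An NADPH-regenerating system was then added and incubation ran 5–90 min at 37 °C. Levallorphan (20 µM) served as internal standard, and reactions were quenched with perchloric acid. The supernatant was analysed by UPLC/MS. Duplicate incubations.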
# Mus musculus [32] = assay: Neurotoxicity in mouse at 100 mg/kg, ip after 4 hrs by rotarod test; assay type: toxicity, organism-based; settings: in vivo; outline: as §3
# Mus musculus [33] = assay: Neurotoxicity in mouse at 50 mg/kg, ip after 0.5 hrs by rotarod test; assay type: toxicity, organism-based; settings: in vivo; outline: as §3
# Mus musculus [34] = assay: Anticonvulsant activity in mouse assessed as protection against 6 Hz psychomotor seizure at 50 mg/kg, ip after 0.5 hrs; assay type: functional, organism-based
# Outline: (§6)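 Suspension in 0.5% methylcellulose given ip to mice; corneal stimulation with 0.2 ms monopolar rectangular pulses at 6 Hz for 3 s from a constant current device, mice restrained then released to observation cage. Protected if normal exploratory behaviour resumed within 10 s of stimulation. Scored as protected/tested, 4 mice per group.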
# Mus musculus [35] = assay: Neurotoxicity in mouse at 100 mg/kg, ip after […] by rotarod test; assay type: toxicity, organism-based; settings: in vivo
# Mus musculus [36] = assay: Neurotoxicity in mouse at 50 mg/kg, ip after 2 hrs by rotarod test; assay type: toxicity, organism-based; settings: in vivo; outline: as §3
# Mus musculus [37] = assay: Anticonvulsant activity in mouse assessed as protection against 6 Hz psychomotor seizure at 50 mg/kg, ip after 2 hrs; assay type: functional, organism-based; outline: as §6
# Mus musculus [38] = assay: Neurotoxicity in mouse at 100 mg/kg, ip after 0.5 hrs by rotarod test; assay type: toxicity, organism-based; settings: in vivo; outline: as §3
# Mus musculus [39] = assay: Anticonvulsant activity in mouse assessed as protection against 6 Hz psychomotor seizure at 50 mg/kg, ip after 4 hrs; assay type: functional, organism-based; outline: as §6
# Mus musculus [40] = assay: Neurotoxicity in mouse at 50 mg/kg, ip after 1 hr by rotarod test; assay type: toxicity, organism-based; settings: in vivo; outline: as §3
# Mus musculus [41] = assay: Neurotoxicity in mouse at 50 mg/kg, ip after 4 hrs by rotarod test; assay type: toxicity, organism-based; settings: in vivo; outline: as §3
# Mus musculus [42] = assay: Anticonvulsant activity in mouse assessed as protection against 6 Hz psychomotor seizure at 50 mg/kg, ip after 1 hr; assay type: functional, organism-based; outline: as §6
smiles,measurement,setting,value
Cc1cccc(OCCCNCC(O)c2ccccc2)c1C (stereo unspecified),Activity,Mus musculus [1],inactive
same,Activity,Mus musculus [2],inactive
same,Activity,Mus musculus [3],inactive
same,Activity,Mus musculus [4],inactive
same,Activity,Mus musculus [5],inactive
same,Activity,Mus musculus [6],inactive
same,Activity,Mus musculus [7],Toxic
same,Activity,Mus musculus [8],inactive
same,Activity,Mus musculus [9],inactive
same,Activity,Mus musculus [10],Toxic
same,Activity,Mus musculus [11],Toxic
same,Activity,Mus musculus [12],Toxic
same,Activity,Mus musculus [13],Active
same,Activity,Mus musculus [14],inactive
same,Activity,Mus musculus [15],inactive
same,Activity,Mus musculus [16],inactive
same,Activity,Mus musculus [17],inactive
same,Activity,Mus musculus [18],inactive
Cc1cc(C)c(OCCOCCNC(C)CO)c(C)c1 (stereo unspecified),microsomal CLint at 20 µM,in vitro [19],13 µL/min/mg
same,Activity,Vibrio harveyi [20],19
same,Activity,Mus musculus [2],inactive
same,Activity,Mus musculus [4],inactive
same,Activity,Mus musculus [7],Toxic
same,Activity,Vibrio harveyi [21],24
same,Activity,Mus musculus [8],inactive
same,Activity,Mus musculus [9],Active
same,inhibition (INH),Vibrio harveyi [22],43%
same,Activity,Mus musculus [23],Non-toxic
same,Activity,Mus musculus [24],Non-toxic
same,inhibition (INH),Vibrio harveyi [25],81%
same,inhibition (INH),Vibrio harveyi [26],38%
same,Activity,Mus musculus [15],inactive
same,half-life at 20 µM,in vitro [27],136 min
same,inhibition (INH),Vibrio harveyi [28],62%
same,Activity,Vibrio harveyi [29],24
same,Activity,Mus musculus [17],inactive
same,Activity,Vibrio harveyi [30],25
same,Retention_time,[31],4.31 min
same,Activity,Mus musculus [32],Non-toxic
same,Activity,Mus musculus [18],inactive
Cc1cccc(OCCN[C@@H]2CCCC[C@H]2O)c1C (racemic),Activity,Mus musculus [33],Non-toxic
same,Activity,Mus musculus [34],inactive
same,Activity,Mus musculus [3],Active
same,Activity,Mus musculus [6],Active
same,Activity,Mus musculus [35],Toxic
same,Activity,Mus musculus [9],Active
same,Activity,Mus musculus [36],Non-toxic
same,Activity,Mus musculus [12],Toxic
same,Activity,Mus musculus [14],inactive
same,Activity,Mus musculus [37],inactive
same,Activity,Mus musculus [38],Toxic
same,Activity,Mus musculus [39],inactive
same,Activity,Mus musculus [40],Non-toxic
same,Activity,Mus musculus [41],Non-toxic
same,Activity,Mus musculus [32],Non-toxic
same,Activity,Mus musculus [42],inactive
